From paper PMC9883262 (Molecular Metabolism, 2023)

Test system: MMP-9 secreted by MCF-7 cells
Test: Gelatin zymography MMP-9 secretion, MCF-7
Assay type: cell-based
Settings: 80 nM PMA, serum-free medium, MCF-7, vs basal (MMP-9 not detectable)
Outline: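 Cells attached overnight, then treated 24 or 48 h with test compound or DMSO vehicle in serum-free medium. Conditioned medium was acetone-precipitated (4 volumes, −20 °C, 2 h), and pellets were taken up in non-reducing SDS buffer. Samples were run on a 7.5% gel with 1 mg/mL gelatin, washed in Triton X-100/CaCl2/ZnCl2, incubated overnight at 37 °C, and Coomassie-stained. Mean ± SD of three independent experiments.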

With `CCCCCCCCCCCCCC(=O)O[C@@H]1[C@@H](C)[C@@]2(O)[C@@H](C=C(CO)C[C@]3(O)C(=O)C(C)=C[C@@H]23)[C@@H]2C(C)(C)[C@]12OC(C)=O` [PMA, phorbol 12-myristate 13-acetate] the “secreted MMP-9 level, PMA stimulation” value was “drastically increased”.
